One may read the IC50 as the concentration that gives 50% inhibition. A low value points to greater potency.

For one assay, the system named is Trypanosoma cruzi. Briefly: In Vitro evaluation for the percentage of activity towards Trypanosoma cruzi at 6.25 uM Concentration; Toxic upon mouse primary peritoneal macrophages.
Details: not given
In kind it is functional, organism-based. The method, boiled down: (§1)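 Mouse peritoneal macrophages, 30 000/well, infected after 24 h with about 100 000 T. cruzi trypomastigotes per well plus 2-fold drug dilutions (12.5–1.56 µM). Incubated 4 days at 37 °C, 5% CO2. Methanol-fixed, Giemsa-stained and scored microscopically as % reduction of total parasite load (free trypomastigotes plus intracellular amastigotes) versus untreated controls.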
`COc1ccc2nc3cc(Cl)ccc3c(NCCCCNc3c4ccc(Cl)cc4nc4ccc(OC)cc34)c2c1`: the Cytotoxicity entry is “Toxic”.
The same measure, in the same setting: as for `COc1ccc2nc3cc(Cl)ccc3c(NCCCN(CCCNc3c4ccc(Cl)cc4nc4ccc(OC)cc34)C(=O)CCN3CCN(C)CC3)c2c1`, the entry is “Toxic”; as for `COc1ccc2nc3cc(Cl)ccc3c(NCCCNCCCNc3c4ccc(Cl)cc4nc4ccc(OC)cc34)c2c1`, “Toxic”.

A further assay deals with Trypanosoma cruzi. Briefly: Percentage of activity against Trypanosoma cruzi at 12.5 uM; Toxic upon mouse primary peritoneal macrophages. It counts as functional, organism-based.
Details: not given
The method, boiled down:
as §1
`COc1ccc2nc3cc(Cl)ccc3c(NCCCCNc3c4ccc(Cl)cc4nc4ccc(OC)cc34)c2c1`: the Cytotoxicity result was “Toxic”.
For `COc1ccc2nc3cc(Cl)ccc3c(NCCCN(CCCNc3c4ccc(Cl)cc4nc4ccc(OC)cc34)C(=O)CCN3CCN(C)CC3)c2c1`, the Cytotoxicity result is “Toxic”.
Turning to `COc1ccc2nc3cc(Cl)ccc3c(NCCCNCCCNc3c4ccc(Cl)cc4nc4ccc(OC)cc34)c2c1`, the Cytotoxicity result was “Toxic”.

Another assay has as its system Leishmania infantum. Briefly: Percentage of activity against Leishmania infantum at 12.5 uM Concentration; Toxic upon mouse primary peritoneal macrophages. In kind it is functional, organism-based.
Details: not given
The method in brief:
(§2)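 Starch-stimulated mouse peritoneal macrophages, 30 000/well, infected after 24 h with spleen-derived L. infantum amastigotes (10:1) together with 2-fold drug dilutions (12.5–1.56 µM). Incubated 7 days at 37 °C, 5% CO2. Wright-stained slides scored microscopically as % reduction of total parasite load or of infected macrophages. Uninfected treated cultures judged microscopically for macrophage toxicity.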
As for `COc1ccc2nc3cc(Cl)ccc3c(NCCCCNc3c4ccc(Cl)cc4nc4ccc(OC)cc34)c2c1`, the Cytotoxicity result is “Toxic”.
On the same count and under the same terms, with `COc1ccc2nc3cc(Cl)ccc3c(NCCCN(CCCNc3c4ccc(Cl)cc4nc4ccc(OC)cc34)C(=O)CCN3CCN(C)CC3)c2c1` the entry was “Toxic”; with `COc1ccc2nc3cc(Cl)ccc3c(NCCCNCCCNc3c4ccc(Cl)cc4nc4ccc(OC)cc34)c2c1`, “Toxic”.

A further assay deals with MRC5. Briefly: Cytotoxicity on MRC-5 cells at 3.13 uM. In kind it is functional. The note with it: Homo sapiens. The method in brief: (§3)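 MRC-5 human diploid embryonic lung cells seeded at 5 000/well, washed after 24 h, then given 2-fold drug dilutions (25, 12.5, 6.25, 3.13 µM) in RPMI + 5% FCS, final DMSO below 0.5%. Incubated 7 days at 37 °C, 5% CO2. MTT colorimetric read-out, scored as % reduction of absorbance at 540 nm versus untreated controls.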
As to `COc1ccc2nc3cc(Cl)ccc3c(NCCCCNc3c4ccc(Cl)cc4nc4ccc(OC)cc34)c2c1`, the cytotoxicity at 3.13 µM was 100%.
Same read-out and setting: as for `COc1ccc2nc3cc(Cl)ccc3c(NCCCN(CCCNc3c4ccc(Cl)cc4nc4ccc(OC)cc34)C(=O)CCN3CCN(C)CC3)c2c1`, the figure is 40%; as for `COc1ccc2nc3cc(Cl)ccc3c(NCCCNCCCNc3c4ccc(Cl)cc4nc4ccc(OC)cc34)c2c1`, 100%.

For another assay, the system named is MRC5. Briefly: Cytotoxicity on MRC-5 cells at 25 uM. In kind it is functional. The following applies: Homo sapiens. The method, boiled down:
as §3
Molecule `COc1ccc2nc3cc(Cl)ccc3c(NCCCCNc3c4ccc(Cl)cc4nc4ccc(OC)cc34)c2c1` showed a cytotoxicity at 25 µM of 100%.
Still for that read-out and setting: as for `COc1ccc2nc3cc(Cl)ccc3c(NCCCN(CCCNc3c4ccc(Cl)cc4nc4ccc(OC)cc34)C(=O)CCN3CCN(C)CC3)c2c1`, the figure is 80%; as for `COc1ccc2nc3cc(Cl)ccc3c(NCCCNCCCNc3c4ccc(Cl)cc4nc4ccc(OC)cc34)c2c1`, 100%.

The next assay concerns Trypanosoma brucei. The experiment in a line: Percentage of activity against Trypanosoma brucei at 6.25 uM.
Details: not given
In kind it is functional. The method, boiled down: (§4)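 Bloodstream-form T. brucei in HMI-9 medium, 10 000 parasites/well, exposed to 12.5, 6.25, 3.13 and 1.56 µM drug for 4 days. Read-out is % inhibition of parasite multiplication. Macrophage toxicity judged on mouse primary peritoneal macrophages.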
In the case of `COc1ccc2nc3cc(Cl)ccc3c(NCCCCNc3c4ccc(Cl)cc4nc4ccc(OC)cc34)c2c1`, the “Inhibition of parasite multiplication” value was 100%.
The same measure, in the same setting: as for `COc1ccc2nc3cc(Cl)ccc3c(NCCCN(CCCNc3c4ccc(Cl)cc4nc4ccc(OC)cc34)C(=O)CCN3CCN(C)CC3)c2c1`, the figure is 100%.
Regarding `COc1ccc2nc3cc(Cl)ccc3c(NCCCNCCCNc3c4ccc(Cl)cc4nc4ccc(OC)cc34)c2c1`, the “Inhibition of parasite multiplication” value turned out to be 100%.

The test system of the next assay is MRC5. The experiment in a line: Cytotoxicity on MRC-5 cells at 12.5 uM. In kind it is functional. The following applies: Homo sapiens. The method in brief: as §3
Regarding `COc1ccc2nc3cc(Cl)ccc3c(NCCCCNc3c4ccc(Cl)cc4nc4ccc(OC)cc34)c2c1`, the cytotoxicity at 12.5 µM came out at 100%.
The same measure, in the same setting: with `COc1ccc2nc3cc(Cl)ccc3c(NCCCN(CCCNc3c4ccc(Cl)cc4nc4ccc(OC)cc34)C(=O)CCN3CCN(C)CC3)c2c1` the figure was 74%; with `COc1ccc2nc3cc(Cl)ccc3c(NCCCNCCCNc3c4ccc(Cl)cc4nc4ccc(OC)cc34)c2c1`, 100%.

The subject of the next assay is Trypanosoma cruzi. Briefly: In Vitro evaluation for the percentage of activity towards Trypanosoma cruzi at 3.13 uM Concentration; Toxic upon mouse primary peritoneal macrophages. In kind it is functional, organism-based.
Details: not given
The method in brief: as §1
On to `COc1ccc2nc3cc(Cl)ccc3c(NCCCCNc3c4ccc(Cl)cc4nc4ccc(OC)cc34)c2c1`, for which the Cytotoxicity entry is “Toxic”.
`COc1ccc2nc3cc(Cl)ccc3c(NCCCN(CCCNc3c4ccc(Cl)cc4nc4ccc(OC)cc34)C(=O)CCN3CCN(C)CC3)c2c1`: the Cytotoxicity entry is “Toxic”.
Still for that read-out and setting: with `COc1ccc2nc3cc(Cl)ccc3c(NCCCNCCCNc3c4ccc(Cl)cc4nc4ccc(OC)cc34)c2c1` the entry was “Toxic”.

A further assay concerns Trypanosoma cruzi. Briefly: Percentage of activity against Trypanosoma cruzi at 1.56 uM.
Details: not given
It counts as functional. The method in brief:
as §1
For the molecule `COc1ccc2nc3cc(Cl)ccc3c(NCCCCNc3c4ccc(Cl)cc4nc4ccc(OC)cc34)c2c1`, the Parasite load reduction is recorded as 90%.
On the same count and under the same terms, with `COc1ccc2nc3cc(Cl)ccc3c(NCCCN(CCCNc3c4ccc(Cl)cc4nc4ccc(OC)cc34)C(=O)CCN3CCN(C)CC3)c2c1` the figure was 0%; with `COc1ccc2nc3cc(Cl)ccc3c(NCCCNCCCNc3c4ccc(Cl)cc4nc4ccc(OC)cc34)c2c1`, 60%.

The test system of the next assay is Leishmania infantum. Briefly: Percentage of activity against Leishmania infantum at 1.56 uM. In kind it is functional.
Details: not given
The method, boiled down:
as §2
For `COc1ccc2nc3cc(Cl)ccc3c(NCCCNCCCNc3c4ccc(Cl)cc4nc4ccc(OC)cc34)c2c1`, the “Antileishmanial activity (% reduction of parasite load)” value is recorded as 40%.

The next assay deals with Leishmania infantum. Briefly: Percentage of activity against Leishmania infantum at 6.25 uM; Toxic upon mouse primary peritoneal macrophages. It counts as functional, organism-based.
Details: not given
The method, boiled down:
as §2
On to `COc1ccc2nc3cc(Cl)ccc3c(NCCCCNc3c4ccc(Cl)cc4nc4ccc(OC)cc34)c2c1`, for which the Cytotoxicity result was “Toxic”.
The same measure, in the same setting: as for `COc1ccc2nc3cc(Cl)ccc3c(NCCCN(CCCNc3c4ccc(Cl)cc4nc4ccc(OC)cc34)C(=O)CCN3CCN(C)CC3)c2c1`, the entry is “Toxic”.
Same read-out and setting: as for `COc1ccc2nc3cc(Cl)ccc3c(NCCCNCCCNc3c4ccc(Cl)cc4nc4ccc(OC)cc34)c2c1`, the entry is “Toxic”.

The subject of another assay is Trypanosoma brucei. Briefly: Percentage of activity against Trypanosoma brucei at 12.5 uM. In kind it is functional.
Details: not given
The method, boiled down: as §4
As for `COc1ccc2nc3cc(Cl)ccc3c(NCCCCNc3c4ccc(Cl)cc4nc4ccc(OC)cc34)c2c1`, the “Inhibition of parasite multiplication” value amounted to 100%.
Regarding `COc1ccc2nc3cc(Cl)ccc3c(NCCCNCCCNc3c4ccc(Cl)cc4nc4ccc(OC)cc34)c2c1`, the “Inhibition of parasite multiplication” value stood at 100%.

The test system of another assay is MRC5. Briefly: Cytotoxicity on MRC-5 cells at 6.25 uM. In kind it is functional. The following applies: Homo sapiens. The method in brief: as §3
`COc1ccc2nc3cc(Cl)ccc3c(NCCCCNc3c4ccc(Cl)cc4nc4ccc(OC)cc34)c2c1` displayed a cytotoxicity at 6.25 µM of 100%.
Same read-out and setting: as for `COc1ccc2nc3cc(Cl)ccc3c(NCCCN(CCCNc3c4ccc(Cl)cc4nc4ccc(OC)cc34)C(=O)CCN3CCN(C)CC3)c2c1`, the figure is 57%; as for `COc1ccc2nc3cc(Cl)ccc3c(NCCCNCCCNc3c4ccc(Cl)cc4nc4ccc(OC)cc34)c2c1`, 100%.

For a further assay, the system named is Leishmania infantum. The experiment in a line: In Vitro evaluation for the percentage of activity towards Leishmania infantum at 1.56 uM Concentration; Toxic upon mouse primary peritoneal macrophages. It counts as functional, organism-based.
Details: not given
The method in brief: as §2
For `COc1ccc2nc3cc(Cl)ccc3c(NCCCCNc3c4ccc(Cl)cc4nc4ccc(OC)cc34)c2c1`, the Cytotoxicity result is “Toxic”.
The same measure, in the same setting: as for `COc1ccc2nc3cc(Cl)ccc3c(NCCCN(CCCNc3c4ccc(Cl)cc4nc4ccc(OC)cc34)C(=O)CCN3CCN(C)CC3)c2c1`, the entry is “Toxic”.

In a further assay the test system is Trypanosoma brucei. The experiment in a line: Percentage of activity against Trypanosoma brucei at 1.56 uM. In kind it is functional.
Details: not given
The method in brief: as §4
Consider `COc1ccc2nc3cc(Cl)ccc3c(NCCCCNc3c4ccc(Cl)cc4nc4ccc(OC)cc34)c2c1`, for which the “Percent inhibition of parasite multiplication” value is on record as 100%.
Same read-out and setting: as for `COc1ccc2nc3cc(Cl)ccc3c(NCCCN(CCCNc3c4ccc(Cl)cc4nc4ccc(OC)cc34)C(=O)CCN3CCN(C)CC3)c2c1`, the figure is 100%; as for `COc1ccc2nc3cc(Cl)ccc3c(NCCCNCCCNc3c4ccc(Cl)cc4nc4ccc(OC)cc34)c2c1`, 100%.

The test system of a further assay is Plasmodium falciparum. Briefly: In vitro sensitivity for Plasmodium falciparum FcB1R. In kind it is functional, organism-based.
Details: not given
The method in brief: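 Asynchronous P. falciparum cultures in human erythrocytes (0.5% parasitemia, 1% haematocrit) exposed to serially diluted drug for 24 h at 37 °C. [3H]hypoxanthine (0.5 µCi/well) then added for a further 24 h. Uptake compared with drug-free controls on the same plate. IC50 taken from the concentration–response curve, averaged over independent experiments. DMSO ≤0.1%.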
As to `COc1ccc2nc3cc(Cl)ccc3c(NCCCCNc3c4ccc(Cl)cc4nc4ccc(OC)cc34)c2c1`, the IC50 was determined as 0.018 µM.
On the same count and under the same terms, as for `COc1ccc2nc3cc(Cl)ccc3c(NCCCN(CCCNc3c4ccc(Cl)cc4nc4ccc(OC)cc34)C(=O)CCN3CCN(C)CC3)c2c1`, the figure is 0.062 µM.
For `COc1ccc2nc3cc(Cl)ccc3c(NCCCNCCCNc3c4ccc(Cl)cc4nc4ccc(OC)cc34)c2c1`, the IC50 was determined as 0.055 µM.

In the next assay the test system is Leishmania infantum. Briefly: In Vitro evaluation for the percentage of activity towards Leishmania infantum at 3.13 uM Concentration; Toxic upon mouse primary peritoneal macrophages. It counts as functional, organism-based.
Details: not given
The method, boiled down:
as §2
As to `COc1ccc2nc3cc(Cl)ccc3c(NCCCCNc3c4ccc(Cl)cc4nc4ccc(OC)cc34)c2c1`, the Cytotoxicity result is “Toxic”.
The same measure, in the same setting: with `COc1ccc2nc3cc(Cl)ccc3c(NCCCN(CCCNc3c4ccc(Cl)cc4nc4ccc(OC)cc34)C(=O)CCN3CCN(C)CC3)c2c1` the entry was “Toxic”.
Same read-out and setting: as for `COc1ccc2nc3cc(Cl)ccc3c(NCCCNCCCNc3c4ccc(Cl)cc4nc4ccc(OC)cc34)c2c1`, the entry is “Toxic”.

Another assay concerns Trypanosoma brucei. Briefly: Percentage of activity against Trypanosoma brucei at 3.13 uM.
Details: not given
It counts as functional. The method, boiled down:
as §4
`COc1ccc2nc3cc(Cl)ccc3c(NCCCCNc3c4ccc(Cl)cc4nc4ccc(OC)cc34)c2c1`: the Parasite growth inhibition is 100%.
Take `COc1ccc2nc3cc(Cl)ccc3c(NCCCN(CCCNc3c4ccc(Cl)cc4nc4ccc(OC)cc34)C(=O)CCN3CCN(C)CC3)c2c1`: the Parasite growth inhibition stood at 100%.
The same measure, in the same setting: as for `COc1ccc2nc3cc(Cl)ccc3c(NCCCNCCCNc3c4ccc(Cl)cc4nc4ccc(OC)cc34)c2c1`, the figure is 100%.

(Values after ChEMBL document CHEMBL1133105, “Antimalarial, antitrypanosomal, and antileishmanial activities and cytotoxicity of bis(9-amino-6-chloro-2-methoxyacridines): influence of the linker” (J Med Chem, 2000).)
